Data taken from ChEMBL document CHEMBL1145439, “Fluorine-18-labeled benzamide analogues for imaging the sigma2 receptor status of solid tumors with positron emission tomography” (J Med Chem, 2007).

Assays:
EMT6 [1] = assay: Biodistribution in tumor of mouse EMT6 tumor bearing BALB/c mouse at 10 to 20 uCi after 60 mins; assay type: ADME, organism-based; settings: emt6, 1 h
Procedure, shortened: (§1)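 EMT-6 cells (5×10^5 in 100 µL PBS) implanted s.c. in scapular region of female Balb/c mice (~2 months, 17-22 g); studied 7-10 days later at ~0.2 cm3 tumor. 18F tracer 10-20 µCi in 100-150 µL saline via tail vein; ≥4 mice per time point; tissue removed at sacrifice, weighed, gamma-counted; %ID/g calculated.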

Lung [2] = assay: Biodistribution in lung of mouse EMT6 tumor bearing BALB/c mouse at 10 to 20 uCi after 30 mins; assay type: ADME, organism-based; settings: in vivo, 0.5 h; procedure, shortened: as §1
Liver [3] = assay: Biodistribution in liver of mouse EMT6 tumor bearing BALB/c mouse at 10 to 20 uCi after 30 mins; assay type: ADME, organism-based; settings: in vivo, 0.5 h; procedure, shortened: as §1
Heart [4] = assay: Biodistribution in heart of mouse EMT6 tumor bearing BALB/c mouse at 10 to 20 uCi after 60 mins; assay type: ADME, organism-based; settings: in vivo, 1 h; procedure, shortened: as §1
Muscle tissue [5] = assay: Biodistribution in muscle of mouse EMT6 tumor bearing BALB/c mouse at 10 to 20 uCi after 120 mins; assay type: ADME, organism-based; settings: in vivo, 2 h; procedure, shortened: as §1
Brain [6] = assay: Biodistribution in brain of EMT6 tumor bearing BALB/c mouse at 10 to 20 uCi after 60 mins; assay type: ADME, organism-based; settings: in vivo, 1 h; procedure, shortened: as §1
Brain [7] = assay: Biodistribution in brain of mouse EMT6 tumor bearing BALB/c mouse at 10 to 20 uCi after 120 mins; assay type: ADME, organism-based; settings: in vivo, 2 h; procedure, shortened: as §1
Lung [8] = assay: Biodistribution in lung of mouse EMT6 tumor bearing BALB/c mouse at 10 to 20 uCi after 5 mins; assay type: ADME, organism-based; settings: in vivo; procedure, shortened: as §1
Liver [9] = assay: Biodistribution in liver of mouse EMT6 tumor bearing BALB/c mouse at 10 to 20 uCi after 60 mins; assay type: ADME, organism-based; settings: in vivo, 1 h; procedure, shortened: as §1
[10] = Tumor to fat ratio of the drug in mouse EMT6 tumor bearing BALB/c mouse at 10 to 20 uCi after 2 hrs; assay type: ADME
Procedure, shortened: (§2)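 Tumor-bearing female Balb/c mice (EMT-6 s.c. allograft, ~0.2 cm3) given 10-20 µCi 18F tracer in saline i.v. via tail vein; ≥4 per group; killed 120 min later. Tissues weighed and gamma-counted; ratio = tumor %ID/g divided by that organ's %ID/g.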

Heart [11] = assay: Biodistribution in heart of EMT6 tumor bearing BALB/c mouse at 10 to 20 uCi after 120 mins; assay type: ADME, organism-based; settings: in vivo, 2 h; procedure, shortened: as §1
Heart [12] = assay: Biodistribution in heart of mouse EMT6 tumor bearing BALB/c mouse at 10 to 20 uCi after 5 mins; assay type: ADME, organism-based; settings: in vivo; procedure, shortened: as §1
Lung [13] = assay: Biodistribution in lung of mouse EMT6 tumor bearing BALB/c mouse at 10 to 20 uCi after 120 mins; assay type: ADME, organism-based; settings: in vivo, 2 h; procedure, shortened: as §1
Blood [14] = assay: Biodistribution in blood of mouse EMT6 tumor bearing BALB/c mouse at 10 to 20 uCi after 5 mins; assay type: ADME, organism-based; settings: in vivo; procedure, shortened: as §1
Muscle tissue [15] = assay: Biodistribution in muscle of EMT6 tumor bearing BALB/c mouse at 10 to 20 uCi after 5 mins; assay type: ADME, organism-based; settings: in vivo; procedure, shortened: as §1
Bone [16] = assay: Biodistribution in bone of mouse EMT6 tumor bearing BALB/c mouse at 10 to 20 uCi after 5 mins; assay type: ADME, organism-based, Bone element; settings: in vivo; procedure, shortened: as §1
Adipose tissue [17] = assay: Biodistribution in fat of mouse EMT6 tumor bearing BALB/c mouse at 10 to 20 uCi after 30 mins; assay type: ADME, organism-based; settings: in vivo, 0.5 h; procedure, shortened: as §1
Muscle tissue [18] = assay: Biodistribution in muscle of mouse EMT6 tumor bearing BALB/c mouse at 10 to 20 uCi after 60 mins; assay type: ADME, organism-based; settings: in vivo, 1 h; procedure, shortened: as §1
Heart [19] = assay: Biodistribution in heart of mouse EMT6 tumor bearing BALB/c mouse at 10 to 20 uCi after 30 mins; assay type: ADME, organism-based; settings: in vivo, 0.5 h; procedure, shortened: as §1
Liver [20] = assay: Biodistribution in liver of mouse EMT6 tumor bearing BALB/c mouse at 10 to 20 uCi after 5 mins; assay type: ADME, organism-based; settings: in vivo; procedure, shortened: as §1
EMT6 [21] = assay: Biodistribution in tumor of mouse EMT6 tumor bearing BALB/c mouse at 10 to 20 uCi after 5 mins; assay type: ADME, organism-based; settings: emt6, 5 min; procedure, shortened: as §1
Liver [22] = assay: Biodistribution in liver of mouse EMT6 tumor bearing BALB/c mouse at 10 to 20 uCi after 120 mins; assay type: ADME, organism-based; settings: in vivo, 2 h; procedure, shortened: as §1
EMT6 [23] = assay: Biodistribution in tumor of EMT6 tumor bearing BALB/c mouse 10 to 20 uCi after 30 mins; assay type: ADME, organism-based; settings: emt6, 0.5 h; procedure, shortened: as §1
Muscle tissue [24] = assay: Biodistribution in muscle of mouse EMT6 tumor bearing BALB/c mouse at 10 to 20 uCi after 30 mins; assay type: ADME, organism-based; settings: in vivo, 0.5 h; procedure, shortened: as §1
Kidney [25] = assay: Biodistribution in kidney of mouse EMT6 tumor bearing BALB/c mouse at 10 to 20 uCi after 120 mins; assay type: ADME, organism-based; settings: in vivo, 2 h; procedure, shortened: as §1
[26] = Decrease in tumor to fat ratio of the drug in mouse EMT6 tumor bearing BALB/c mouse after 1 hr in presence of YUN-143; assay type: ADME; design: scale not given: the % may be the effect or the level left
Procedure, shortened: (§3)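 Blocking: 18F tracer coinjected i.v. with 1 mg/kg cold YUN-143 (σ1/σ2 ligand) into EMT-6 tumor-bearing female Balb/c mice; sacrificed at 60 min; tumor/muscle and tumor/fat ratios from %ID/g of gamma-counted tissues.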

Kidney [27] = assay: Biodistribution in kidney of mouse EMT6 tumor bearing BALB/c mouse at 10 to 20 uCi after 60 mins; assay type: ADME, organism-based; settings: in vivo, 1 h; procedure, shortened: as §1
EMT6 [28] = assay: Biodistribution in tumor of mouse EMT6 tumor bearing BALB/c mouse at 10 to 20 uCi after 120 mins; assay type: ADME, organism-based; settings: emt6, 2 h; procedure, shortened: as §1
Bone [29] = assay: Biodistribution in bone of mouse EMT6 tumor bearing BALB/c mouse at 10 to 20 uCi after 60 mins; assay type: ADME, organism-based, Bone element; settings: in vivo, 1 h; procedure, shortened: as §1
Adipose tissue [30] = assay: Biodistribution in fat of mouse EMT6 tumor bearing BALB/c mouse at 10 to 20 uCi after 120 mins; assay type: ADME, organism-based; settings: in vivo, 2 h; procedure, shortened: as §1
Bone [31] = assay: Biodistribution in bone of mouse EMT6 tumor bearing BALB/c mouse at 10 to 20 uCi after 30 mins; assay type: ADME, organism-based, Bone element; settings: in vivo, 0.5 h; procedure, shortened: as §1
Kidney [32] = assay: Biodistribution in kidney of mouse EMT6 tumor bearing BALB/c mouse at 10 to 20 uCi after 30 mins; assay type: ADME, organism-based; settings: in vivo, 0.5 h; procedure, shortened: as §1
Brain [33] = assay: Biodistribution in brain of EMT6 tumor bearing BALB/c mouse at 10 to 20 uCi after 30 mins; assay type: ADME, organism-based; settings: in vivo, 0.5 h; procedure, shortened: as §1
Bone [34] = assay: Biodistribution in bone of mouse EMT6 tumor bearing BALB/c mouse at 10 to 20 uCi after 120 mins; assay type: ADME, organism-based, Bone element; settings: in vivo, 2 h; procedure, shortened: as §1
Brain [35] = assay: Biodistribution in brain of EMT6 tumor bearing BALB/c mouse at 10 to 20 uCi after 5 mins; assay type: ADME, organism-based; settings: in vivo; procedure, shortened: as §1
Blood [36] = assay: Biodistribution in blood of mouse EMT6 tumor bearing BALB/c mouse at 10 to 20 uCi after 120 mins; assay type: ADME, organism-based; settings: in vivo, 2 h; procedure, shortened: as §1
Blood [37] = assay: Biodistribution in blood of mouse EMT6 tumor bearing BALB/c mouse at 10 to 20 uCi after 30 mins; assay type: ADME, organism-based; settings: in vivo, 0.5 h; procedure, shortened: as §1
[38] = Decrease in tumor to muscle ratio of the drug in mouse EMT6 tumor bearing BALB/c mouse after 1 hr in presence of YUN-143; assay type: ADME; design: scale not given: the % may be the effect or the level left; procedure, shortened: as §3
Adipose tissue [39] = assay: Biodistribution in fat of mouse EMT6 tumor bearing BALB/c mouse at 10 to 20 uCi after 60 mins; assay type: ADME, organism-based; settings: in vivo, 1 h; procedure, shortened: as §1
Blood [40] = assay: Biodistribution in blood of mouse EMT6 tumor bearing BALB/c mouse at 10 to 20 uCi after 60 mins; assay type: ADME, organism-based; settings: in vivo, 1 h; procedure, shortened: as §1
Adipose tissue [41] = assay: Biodistribution in fat of mouse EMT6 tumor bearing BALB/c mouse at 10 to 20 uCi after 5 mins; assay type: ADME, organism-based; settings: in vivo; procedure, shortened: as §1
[42] = Tumor to muscle ratio of the drug in mouse EMT6 tumor bearing BALB/c mouse at 10 to 20 uCi after 2 hrs; assay type: ADME, tissue-based, Muscle tissue; procedure, shortened: as §2
Kidney [43] = assay: Biodistribution in kidney of mouse EMT6 tumor bearing BALB/c mouse at 10 to 20 uCi after 5 mins; assay type: ADME, organism-based; settings: in vivo; procedure, shortened: as §1
Lung [44] = assay: Biodistribution in lung of mouse EMT6 tumor bearing BALB/c mouse at 10 to 20 uCi after 60 mins; assay type: ADME, organism-based; settings: in vivo, 1 h; procedure, shortened: as §1

Compound: COc1cc2c(cc1OC)CN(CCCCNC(=O)c1cc(I)cc(OC)c1OCC[18F])CC2
- Drug uptake (EMT6 [1]): 2.15 % ID/g
- Drug uptake (Lung [2]): 3.75 % ID/g
- Drug uptake (Liver [3]): 10.73 % ID/g
- Drug uptake (Heart [4]): 0.69 % ID/g
- Drug uptake (Muscle tissue [5]): 0.15 % ID/g
- Drug uptake (Brain [6]): 0.14 % ID/g
- Drug uptake (Brain [7]): 0.08 % ID/g
- Drug uptake (Lung [8]): 18.47 % ID/g
- Drug uptake (Liver [9]): 5.57 % ID/g
- Ratio [10]: 7
- Drug uptake (Heart [11]): 0.39 % ID/g
- Drug uptake (Heart [12]): 5.6 % ID/g
- Drug uptake (Lung [13]): 0.74 % ID/g
- Drug uptake (Blood [14]): 1.82 % ID/g
- Drug uptake (Muscle tissue [15]): 2.5 % ID/g
- Drug uptake (Bone [16]): 2.23 % ID/g
- Drug uptake (Adipose tissue [17]): 1.36 % ID/g
- Drug uptake (Muscle tissue [18]): 0.4 % ID/g
- Drug uptake (Heart [19]): 1.54 % ID/g
- Drug uptake (Liver [20]): 15.21 % ID/g
- Drug uptake (EMT6 [21]): 3.05 % ID/g
- Drug uptake (Liver [22]): 2.61 % ID/g
- Drug uptake (EMT6 [23]): 3.11 % ID/g
- Drug uptake (Muscle tissue [24]): 0.73 % ID/g
- Drug uptake (Kidney [25]): 1.34 % ID/g
- Activity [26]: 50%
- Drug uptake (Kidney [27]): 3.5 % ID/g
- Drug uptake (EMT6 [28]): 1.15 % ID/g
- Drug uptake (Bone [29]): 0.93 % ID/g
- Drug uptake (Adipose tissue [30]): 0.17 % ID/g
- Drug uptake (Bone [31]): 2.01 % ID/g
- Drug uptake (Kidney [32]): 7.73 % ID/g
- Drug uptake (Brain [33]): 0.27 % ID/g
- Drug uptake (Bone [34]): 0.59 % ID/g
- Drug uptake (Brain [35]): 0.71 % ID/g
- Drug uptake (Blood [36]): 0.28 % ID/g
- Drug uptake (Blood [37]): 1.23 % ID/g
- Activity [38]: 50%
- Drug uptake (Adipose tissue [39]): 0.47 % ID/g
- Drug uptake (Blood [40]): 0.65 % ID/g
- Drug uptake (Adipose tissue [41]): 4.13 % ID/g
- Ratio [42]: 8
- Drug uptake (Kidney [43]): 19.98 % ID/g
- Drug uptake (Lung [44]): 1.51 % ID/g
